Our source for the cytotoxicity values is ChEMBL document CHEMBL4513216, “Probing the Open Global Health Chemical Diversity Library for Multistage-Active Starting Points for Next-Generation Antimalarials” (ACS Infect Dis, 2020).

The data set can be described thus: Toxicity liver stage against HepG2, at 10uM. Type of data set: cell-based. Further details: test concentration 10 uM, cell line HepG2-A16-CD81EGFP. The following applies: human, HepG2-A16-CD81EGFP cells; read-out: INHIBITION
Summed up: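 Uninfected HepG2-A16-CD81EGFP cells, 3 × 10^3 per well, 1536-well, plated on prespotted compound at 10 μM final, parasite-free screening media added to match infected plates; puromycin 10 μM positive, DMSO 0.5% negative; run in parallel with 48 h PbLuc assay at 37 °C, 5% CO2; viability by CellTiter-Glo luminescence, normalized to controls.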
On to `CCS(=O)(=O)N1CCc2ccc(NC(=O)NCc3ccccc3)cc21`, for which the cytotoxicity at 10 µM was 10.9%.

Take `CC(C)n1ncc2c1NC(=O)CC21C(=O)Nc2c(Cl)cc(Br)cc21` (stereo not drawn): the cytotoxicity at 10 µM was -5.15%. As for `CC1CCN(S(=O)(=O)c2cccn(CC(=O)NC(C)(C)C)c2=O)CC1`, the cytotoxicity at 10 µM was found to be 0.00219%. The figure for `O=C(C1CCCC1)N1CC(c2nc(Cc3ccccc3)no2)C1` is 4.84%. Consider `CSCC(C)(O)CNS(=O)(=O)c1ccc(Br)cc1` (stereo not drawn), for which the cytotoxicity at 10 µM was -1.61%. `O=C(O)CC(CC(=O)NCc1ccsc1)c1cccs1` (stereo not drawn): the cytotoxicity at 10 µM is -8.43%. The figure for `CC(=O)c1ccc(S(=O)(=O)Nc2cnn(C3CCOCC3)c2)cc1` is -2.25%; for `O=C(NC1CC1)N1CC[C@@H](O)[C@@H]1Cc1ccccc1` it is 1.91%.

Consider `CCCS(=O)(=O)N1Cc2nccn2CC(Cn2cccn2)C1` (stereo not drawn), for which the cytotoxicity at 10 µM was -120%. Take `CN(C)c1nccc(N2CCO[C@H]3CN(Cc4ccco4)C[C@H]32)n1`: the cytotoxicity at 10 µM was -122%. The value for `COCCNC(=O)c1cn(C(C)(C)C)c2ncccc12` was 2.74%. Take `Cc1ccc(C2CCCCCN2Cc2cn(C)nc2C)cc1` (stereo not drawn): the cytotoxicity at 10 µM is -8.56%. Regarding `Cc1cnc(N2CC3(CCN(C(=O)c4ccoc4)C3)C2)nc1`, the cytotoxicity at 10 µM is -10.1%. As for `CN1C[C@H]2CCN(C(=O)NC3CCCC3)CC[C@H]2S1(=O)=O`, the cytotoxicity at 10 µM came out at 2.66%. The figure for `CC(C)Nc1nc(O)cc(C2CC(=O)N(C3CCCCC3)C2)n1` (stereo not drawn) is 4.5%; for `Fc1ccc2[nH]c3c(c2c1)CCN1C(c2ccccn2)N2CCC31CC2` (stereo not drawn) it is 6.16%; for `Cc1nonc1CN(C)Cc1cnn(-c2ccc(F)cc2)c1` it is -16.3%. The value for `Cn1cc(C(=O)N2CCN(c3ccccc3)CC2)ccc1=O` was -0.408%.

As for `O=C(C1CCC1)N1CCOc2cccc(F)c21`, the cytotoxicity at 10 µM turned out to be 0.877%. The figure for `CCCc1c(C(=O)N2CCN(Cc3ccccn3)CC2)cnn1C` is -1.96%; for `CCc1noc(C(C)N2CCC(NS(=O)(=O)c3cccs3)CC2)n1` (stereo not drawn) it is 8.45%; for `CC(C)CCN(C)Cn1ncc2cn(-c3ccccc3)nc2c1=O` it is 6.72%. The value for `Cc1ccc(C(C)NC(=O)CSCC(N)=O)cc1` (stereo not drawn) was 3.37%; that for `O=c1n(CCNCc2ccc3ccccc3c2)nc2ccccn12` was 18.6%. The value for `Cc1ccc(C(C)NCCc2nccn2Cc2ccccc2)o1` (stereo not drawn) was 1.98%. Turning to `COCCNC(=O)NC(c1ccccc1)c1ccccc1OC` (stereo not drawn), the cytotoxicity at 10 µM is -0.238%. As to `CCN(C(=O)CN1CCCC1c1c(C)nn(C)c1OC)C1CC1` (stereo not drawn), the cytotoxicity at 10 µM is -0.54%. On to `CC1CCCN(CCCNC(=O)Cc2csc(-c3ccoc3)n2)C1` (stereo not drawn), for which the cytotoxicity at 10 µM was 3.39%. The value for `CC(C)(C)n1ncc2c(=O)[nH]c(N3CC(O)C3)nc21` was -8.61%; that for `CCC(C)(NCC(=O)NC(C)C)c1nccs1` (stereo not drawn) was 3.26%.

`CC(C)CN1CCC(NC(=O)c2ccc(F)cc2Cl)CC1`: the cytotoxicity at 10 µM is -17.1%. Consider `CC(CN1CCOCC1)NC(=O)c1cc(Cl)c2c(c1)OCCO2` (stereo not drawn), for which the cytotoxicity at 10 µM was -1.4%. The figure for `Cc1ccc(OCCN(C)Cc2cscn2)cc1` is 0.51%; for `O=C(Nc1ccc(F)cc1)NC1(CCO)CCOCC1` it is 22.3%. With `CC1CN(C(=O)c2ccn(C)c(=O)c2)c2ccccc2NC1=O` (stereo not drawn), the cytotoxicity at 10 µM is 2.94%. The figure for `COc1ccc(Cl)cc1-c1cc(NC(=O)C2COCCO2)[nH]n1` (stereo not drawn) is -29.1%; for `NC(=O)NC(=O)CNC1(c2ccc(Cl)cc2)CCC1` it is 9.23%; for `Cc1ccc(-n2nc(C)cc2N)nn1` it is 16%. The figure for `N#CC1(NC(=O)Cn2nnc(-c3cc4ccccc4o3)n2)CCCC1` is 0.696%. In the case of `Cc1cc(C)n(-c2cncc(NCCNC(=O)C(C)C)n2)n1`, the cytotoxicity at 10 µM was -2.91%. As to `COCc1nc(NCC2CCS(=O)(=O)C2)c2cnn(C)c2n1` (stereo not drawn), the cytotoxicity at 10 µM was -5.97%. The value for `Cc1cccnc1CCNC(=O)CC1C(=O)NCCN1CCC(C)C` (stereo not drawn) was 9.01%; that for `Cc1nc(O)cc(CCNc2nccc(CCC(F)(F)F)n2)n1` was -149%. The figure for `O=C(c1ccc(Cn2cnnn2)cc1)N1CCC(c2ccncc2)CC1` is 0.571%. On to `COCc1noc(CN2CC(Cc3ccccc3)CC2=O)n1` (stereo not drawn), for which the cytotoxicity at 10 µM was -0.472%. For the compound `CCn1nc(C)c(NC(=O)CN(C)C(C)c2nccs2)c1C` (stereo not drawn), the cytotoxicity at 10 µM was -143%. On to `CCCn1ncc(C(=O)NCc2n[nH]c3c2CCCCC3)c1C`, for which the cytotoxicity at 10 µM was found to be 8.72%. The figure for `CN(Cc1cc(C(C)(C)C)n[nH]1)C(=O)c1ccccc1C1CCNC1` (stereo not drawn) is -2.32%. For the compound `COCCc1noc(Cn2ccc3ncccc3c2=O)n1`, the cytotoxicity at 10 µM is -2.59%. For `Cn1cnnc1CN1CCC2(CCCN(C3CCCCC3)C2=O)C1` (stereo not drawn), the cytotoxicity at 10 µM is -117%. The value for `CC(C)(O)CCc1cccc(C(=O)NCCC2CCOC2)c1` (stereo not drawn) was -1.94%. Turning to `Cc1nc(C(C)N(C)Cc2nc(CCC(C)C)no2)c(C)s1` (stereo not drawn), the cytotoxicity at 10 µM is -4.76%. Regarding `Cc1ccc2oc(CN3CCC(C(=O)O)(n4ccnc4)CC3)c(C)c2c1`, the cytotoxicity at 10 µM is -9.06%. The value for `O=C(c1cccc(S(=O)(=O)NCCc2ccccn2)c1)N1CCOCC1` was -0.764%. Regarding `COCCC1(CO)CCCN(Cc2ccncc2)C1` (stereo not drawn), the cytotoxicity at 10 µM was -141%. In the case of `O=C(CC1CNCCO1)N1CCC(c2cc(N3CCCC3)ncn2)CC1` (stereo not drawn), the cytotoxicity at 10 µM was 5.81%. The figure for `Cn1cc(-c2cc(C(F)F)n3nc(CCC(=O)O)nc3n2)cn1` is 1.61%; for `O=C(NCC1CCOC1)c1csc(-c2ccc(F)cc2)n1` (stereo not drawn) it is -3.06%.

Take `Cc1nc(C2CCCN(C(=O)CCCn3cccn3)C2)sc1C` (stereo not drawn): the cytotoxicity at 10 µM is -0.317%. The figure for `COc1ccnc(N2CCN(CC(=O)N3CCC(C)CC3)CC2)n1` is -3.63%.

With `COCCCN1CCN(CCOC)C(C)C1` (stereo not drawn), the cytotoxicity at 10 µM is -13.4%. On to `Cc1nc(CN(C)C2CCN(CC3CCCC3)C2)no1` (stereo not drawn), for which the cytotoxicity at 10 µM was -5%.

Regarding `O=C(CN1CCN(c2nccs2)CC1)Nc1cccnc1`, the cytotoxicity at 10 µM is -4.23%. The figure for `Cc1cccc(-c2ccc(C(=O)NCC3CCCOC3)c(=O)[nH]2)c1` (stereo not drawn) is -15.7%; for `c1ncn(CC2CCCN(Cc3cn4ccsc4n3)C2)n1` (stereo not drawn) it is -7.04%. Consider `Cc1occc1CNC(=O)N1CCC(Cc2cnn(C)c2)C1` (stereo not drawn), for which the cytotoxicity at 10 µM is -11.1%. As to `Cc1ncsc1C(=O)N(C)Cc1ccsc1`, the cytotoxicity at 10 µM is -9.8%. For `c1ccc(-c2noc(CN3CCCC(Cn4cncn4)C3)n2)nc1` (stereo not drawn), the cytotoxicity at 10 µM came to 3.12%. On to `Cc1cc(CN2CCN(C(=O)NCc3ccc(C)s3)CC2)on1`, for which the cytotoxicity at 10 µM was -4.56%. The value for `CC(C)c1noc(CN2CCC(c3ccnn3CCO)CC2)n1` was -18.6%; that for `CC(C)c1nc(CN2CCCN(Cc3nccn3C)CC2)no1` was 1.13%; that for `Cc1cc(C2CCCN(C(=O)COc3cc(C)on3)C2)n[nH]1` (stereo not drawn) was -3.87%.

For `Cc1ccc(CNCC2CCN(CC(O)c3ccccc3)CC2)o1` (stereo not drawn), the cytotoxicity at 10 µM was -3.33%. The value for `COCCC(=O)N1CCCN(Cc2nccn2C(C)C)CC1` was -10.1%. On to `COCc1nc(C(=O)N2CCCC2c2cccc(C)c2)cs1` (stereo not drawn), for which the cytotoxicity at 10 µM was -8.93%.

Take `COCCCNC(=O)Nc1ccc(F)c(C(N)=O)c1`: the cytotoxicity at 10 µM is -12.9%. Regarding `Cc1cnn(CC2CCCCN2c2nn3cc(C)nc3s2)c1` (stereo not drawn), the cytotoxicity at 10 µM was -18.4%. For `CCCc1n[nH]c(C2CN(CCc3cccs3)CCO2)n1` (stereo not drawn), the cytotoxicity at 10 µM is 4.1%.

Consider `Cc1ccc(CC(=O)N2CCCN(Cc3nccn3C)CC2)cn1`, for which the cytotoxicity at 10 µM is -22.3%. On to `CN1CCN(C2CCN(Cc3nnc(C(C)(C)C)o3)CC2)C1=O`, for which the cytotoxicity at 10 µM was -16.2%.

Consider `O=C(NCCCNc1ccc(C(F)(F)F)cn1)c1ccc(F)cc1F`, for which the cytotoxicity at 10 µM is 3.61%. Take `Cc1ccc(C(=O)Nc2cc(F)ccc2OCC2CCCO2)cn1` (stereo not drawn): the cytotoxicity at 10 µM is 0.207%. Take `CCc1nc(CC(=O)N2CCCC2CN2CCCC2)cs1` (stereo not drawn): the cytotoxicity at 10 µM came to 7.27%. Consider `COc1cccc(Nc2nc(C3CCCNC3)c3ccccn23)c1` (stereo not drawn), for which the cytotoxicity at 10 µM is -0.47%. The figure for `O=C1COC2(CCN(Cc3ccoc3)CC2)CN1c1ccccc1` is -122%; for `O=c1cccnn1CC1CN(CC2CCCC2)Cc2nccn2C1` (stereo not drawn) it is 5.03%; for `Cc1ccc2c(c1)C(NC(=O)N(C)C)CC21CCN(C)CC1` (stereo not drawn) it is 10.4%. The value for `O=C(c1cscn1)N1CC[C@@H]2[C@@H]1CCN2C1CCOCC1` was 2.11%.

As for `CNC(=O)[C@H]1C[C@@H]2CN(S(=O)(=O)c3cccc(F)c3)C[C@@H]2N1C`, the cytotoxicity at 10 µM is -4.94%.

With `Cc1nc(CN2CCN(C3CCOC3)Cc3cccnc32)cs1` (stereo not drawn), the cytotoxicity at 10 µM is 8.91%. The figure for `CN(C)C(=O)[C@@H]1C[C@H]2OCC[C@H]2N(CCOc2ccc(Cl)cc2)C1` is -124%. As to `Cc1noc(C)c1CN1CCO[C@H]2CN(Cc3cnn(C)c3)C[C@H]21`, the cytotoxicity at 10 µM was -0.292%. For the compound `Cn1cccc1C(=O)N1CCC2(CC1)CC(N1CCOCC1)C2`, the cytotoxicity at 10 µM is -8.25%.

Take `O=C([C@@H]1C[C@@H]2CCN(C3CCOCC3)C[C@@H]2O1)N1CCCC1`: the cytotoxicity at 10 µM is 6.81%.

`COCCN1CC[C@@H]2O[C@@H](COCC(=O)N3CCCC3)CC[C@@H]21`: the cytotoxicity at 10 µM is -18.1%. With `CCc1c(C)[nH]c(C2(N)CCCC2)nc1=O`, the cytotoxicity at 10 µM was -0.327%. The figure for `COC1COC2(CCN(Cc3cccc(C#N)c3)CC2)C1` (stereo not drawn) is -1.75%; for `N#Cc1ccc(C(=O)O)nc1C=Cc1cccc(F)c1` it is 8%.
